We go through 7 molecules from ChEMBL document CHEMBL1142422, “Affinity purification and characterization of a key enzyme responsible for circadian rhythmic control of nyctinasty in Lespedeza cuneata L” (Bioorg Med Chem, 2008).

In assay [1] the test system is Prunus dulcis. Kind of assay: Inhibition of Almond beta-glucosidase in acetate buffer at pH 5.0 at 1 mM. Put shortly: (§1)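 Commercial glycosidases were preincubated with varied inhibitor amounts for 15 min at 37 °C in 50 mM acetate buffer: pH 5.0 for the β-glucosidases and β-galactosidase, pH 6.8 for α-glucosidase. The matching p-nitrophenyl glycoside was then added, and the reaction was stopped with 0.5 M Na2CO3. p-Nitrophenol was read at 405 nm. Ki came from Lineweaver–Burk plots, and percent inhibition was also scored at 1 mM inhibitor.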

Assay [2] is described as follows: Inhibition of Aspergillus niger beta-glucosidase in acetate buffer at pH 5.0. Put shortly: as §1
Assay [3] deals with T1, Beta-galactosidase (Aspergillus oryzae) (UniProt Q2U7N3).
T1 sequence (whole entry): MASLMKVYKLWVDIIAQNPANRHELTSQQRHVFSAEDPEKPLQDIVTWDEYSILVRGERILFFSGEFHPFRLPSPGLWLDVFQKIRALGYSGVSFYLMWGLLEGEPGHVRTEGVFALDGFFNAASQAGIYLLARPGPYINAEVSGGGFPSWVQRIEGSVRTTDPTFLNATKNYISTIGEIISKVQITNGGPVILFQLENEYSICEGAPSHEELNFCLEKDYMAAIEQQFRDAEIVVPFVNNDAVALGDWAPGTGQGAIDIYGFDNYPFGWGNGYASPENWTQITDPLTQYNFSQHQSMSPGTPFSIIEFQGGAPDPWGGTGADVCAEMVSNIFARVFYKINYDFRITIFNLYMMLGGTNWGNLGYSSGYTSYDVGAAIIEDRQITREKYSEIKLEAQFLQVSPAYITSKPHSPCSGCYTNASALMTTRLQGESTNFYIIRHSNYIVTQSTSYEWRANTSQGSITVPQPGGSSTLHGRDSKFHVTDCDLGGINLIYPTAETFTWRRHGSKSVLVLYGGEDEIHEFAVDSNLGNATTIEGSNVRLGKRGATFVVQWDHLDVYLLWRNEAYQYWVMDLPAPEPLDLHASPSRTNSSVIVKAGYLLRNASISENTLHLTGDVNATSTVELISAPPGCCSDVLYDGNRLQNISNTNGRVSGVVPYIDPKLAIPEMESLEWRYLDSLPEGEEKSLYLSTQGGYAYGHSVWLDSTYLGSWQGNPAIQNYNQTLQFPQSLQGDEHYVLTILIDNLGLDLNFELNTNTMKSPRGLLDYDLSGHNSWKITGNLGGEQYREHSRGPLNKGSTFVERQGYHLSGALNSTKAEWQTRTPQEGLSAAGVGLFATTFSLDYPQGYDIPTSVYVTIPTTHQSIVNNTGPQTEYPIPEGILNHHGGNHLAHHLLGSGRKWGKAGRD
Kind of assay: Inhibition of Aspergillus oryzae beta-galactosidase in acetate buffer at pH 5.0 at 1 mM. Put shortly: as §1

Assay [4] can be described thus: Inhibition of Aspergillus niger beta-glucosidase in acetate buffer at pH 4.5. Put shortly:
(§2)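 Aspergillus niger β-glucosidase was preincubated with inhibitor for 15 min at 37 °C before the p-nitrophenyl glucoside was added. Buffers were 25 mM acetate at pH 4.5–5.5 and 25 mM Bis-Tris at pH 6.0. The reaction was stopped with 0.5 M Na2CO3, and released p-nitrophenol was read at 405 nm. Ki was derived from Lineweaver–Burk plots.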

Assay [5] is described as follows: Inhibition of Aspergillus niger beta-glucosidase in acetate buffer at pH 5.5. Put shortly: as §2
Assay [6] can be described thus: Inhibition of Aspergillus niger beta-glucosidase in acetate buffer at pH 6.0.
Assay [7] concerns Geobacillus stearothermophilus. Kind of assay: Inhibition of Bacillus stearothermophilus alpha-glucosidase in acetate buffer at pH 6.8 at 1 mM. Put shortly: as §1
A short description of assay [8]: Binding affinity to leaf opening factor beta-glucosidase relative to potassium lespedezate. Also noted: unit not given here. Put shortly: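 Purified LOFG was added to 25 mM acetate pH 4.5 containing 1 mM of each substrate analog, preincubated at 37 °C. The mixture was incubated 2 h at 37 °C, then stopped with 0.1 M Tris-HCl pH 9.0, bringing the pH to 8.0. The released aglycon was quantified by RP-HPLC, and activity was expressed relative to potassium lespedezate.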

Assay [9] can be described thus: Activity of leaf opening factor beta-glucosidase at pH 4.5. Put shortly: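 Purified leaf-opening factor β-glucosidase (LOFG) from L. cuneata leaves, assayed in 25 mM acetate pH 4.5 with potassium lespedezate at four substrate levels. The semicarbazone of the released α-keto acid was trapped with 1 mM semicarbazide and quantified by RP-HPLC after 2 h at 37 °C. Km was taken from a Lineweaver–Burk plot.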

The source made the active and inactive calls. The calls are words filed in the database; no cut-off is given here. Some results are limits rather than exact numbers.

For orientation: inhibition means the change of the read-out against control, counted positive when it falls. As a reminder, the Ki is a dissociation constant, usually derived from enzyme kinetics or from competition with a known ligand. As a reminder, the Km is the substrate concentration at which the rate is half of its maximum.

As for `OCC(=Nc1ccc(O)cc1)N[C@@H]1O[C@H](CO)[C@@H](O)[C@H](O)[C@H]1O`, in assay [1], the inhibition was below 90%. Also, the Ki is 1300 nM in [2], 3500 nM in [4], 1330 nM in [5] and 4120 nM in assay [6]. The outcome in assay [3] and in assay [7] was inactive.
`O=C(O)/C(=C\c1ccc(O)cc1)O[C@@H]1O[C@H](CO)[C@H](O)[C@H](O)[C@H]1O` showed an Activity in assay [8] of 0.
On to `O=C(O)/C(=C/c1ccc(O)cc1)O[C@@H]1O[C@H](CO)[C@H](O)[C@H](O)[C@H]1O`, for which the Activity in [8] was 0.
For `O=C(O)/C(=C\c1ccc(O)cc1)O[C@@H]1O[C@H](CO)[C@@H](O)[C@H](O)[C@H]1O`, the Km in [9] amounted to 548 µM.
Consider `O=C(O)/C(=C/c1ccc(O)cc1)O[C@@H]1O[C@H](CO)[C@@H](O)[C@H](O)[C@H]1O`, for which the Activity in assay [8] was 0.
Molecule `OC/C(=C\c1ccc(O)cc1)N[C@@H]1O[C@H](CO)[C@@H](O)[C@H](O)[C@H]1O` registered an Activity in assay [8] of 113.
Molecule `O=C(O)C(Cc1ccc(O)cc1)O[C@@H]1O[C@H](CO)[C@@H](O)[C@H](O)[C@H]1O` (stereo partly drawn) registered an Activity in assay [8] of 26.
